Measured values published in ChEMBL document CHEMBL4613263, “Optimization of Tetrahydroindazoles as Inhibitors of Human Dihydroorotate Dehydrogenase and Evaluation of Their Activity and In Vitro Metabolic Stability” (J Med Chem, 2020).
Values after ≈ are worked out from the molar mass of the structure shown. Active and inactive are the calls of the source. The calls are words filed in the database; no cut-off is given here.

What was measured:
[1] = Antiproliferative activity against human ARN8 cells assessed as reduction in cell viability incubated for 72 hrs by SRB assay; type: functional, cell-based
[2] = Cytotoxicity against human HNDF cells assessed as reduction in cell viability incubated for 72 hrs by SRB assay; type: cell-based
Procedure, shortened: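 Human normal dermal fibroblasts seeded at 15×10^2 per well and left 24 h, then exposed to compound for 72 h with 0.1% DMSO final. Cells fixed with TCA at 4 °C for 1 h, stained with SRB, solubilized in 10 mM Tris and read at 490 nm. Values normalized to DMSO control. Tabulated means come only from experiments where IC50 fell below 10 000 nM.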

[3] = Kinetic aqueous solubility of compound in Prima HT solution at pH 7.4 incubated for 4 hrs by UV-spectrophotometry; type: physicochemical; conditions: read-out: Kinetic_solubility
Procedure, shortened: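 20 mM DMSO stocks diluted 100× into Prima HT buffer at pH 7.4 and shaken 4 h at rt. Samples filtered through 0.22 µm, mixed 1:1 with isopropanol and scanned by UV from 190–400 nm against stock reference standards.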

[4] = Metabolic stability in human liver microsomes assessed as half life at 1 uM incubated for 60 mins by LC-MS/MS analysis; type: ADME, Microsome; conditions: for half-life at 1 µM: liver microsomes
Procedure, shortened: (§1)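 Compound at 1 µM with 1.0 mg/mL human or mouse liver microsomes in 50 mM potassium phosphate pH 7.4, preincubated 5 min at 37 °C. Started with 1 mM NADPH (or blank buffer). Quenched with cold acetonitrile containing glipizide at 0, 5, 15, 30, 60 min. Parent loss tracked by LC-MS/MS in MRM mode; t½ = 0.693/k from slope of peak-area ratio versus time.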

[5] = Metabolic stability in CD-1 mouse liver microsomes assessed as half life at 1 uM incubated for 60 mins by LC-MS/MS analysis; type: ADME, Microsome; conditions: for half-life at 1 µM: CD-1, mouse, liver microsomes; procedure, shortened: as §1
[6] = Drug metabolism in CD-1 mouse liver microsomes assessed as hydroxylation-mediated M2 metabolite with m/z as 397.1 formation by measuring retention time at 10 uM incubated for 60 mins by LC-MS/MS analysis; type: ADME, Microsome; conditions: 1 h
Procedure, shortened: (§2)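 10 µM compound in 100 mM phosphate pH 7.4 with pooled female CD-1 mouse liver microsomes and NADPH, at 37 °C for 0, 10, 20, 40 and 60 min. Stopped with equal-volume cold acetonitrile, then centrifuged, dried and reconstituted. Metabolites and parent resolved on C18 UHPLC with ion-trap MS. Each peak reported as % of total (metabolite + parent) area.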

[7] = Drug metabolism in CD-1 mouse liver microsomes assessed as hydroxylation-mediated M1 metabolite with m/z as 397.1 formation by measuring retention time at 10 uM incubated for 60 mins by LC-MS/MS analysis; type: ADME, Microsome; conditions: 1 h; procedure, shortened: as §2
[8] = biological target: T1, Dihydroorotate dehydrogenase (quinone), mitochondrial (Homo sapiens, UniProt Q02127); assay: Inhibition of DHODH in human ARN8 cells assessed as activation of p53-dependent transcription at 0.05 to 10 uM incubated for 16 hrs by CPRG assay; type: cell-based
T1 sequence (Q02127 whole entry): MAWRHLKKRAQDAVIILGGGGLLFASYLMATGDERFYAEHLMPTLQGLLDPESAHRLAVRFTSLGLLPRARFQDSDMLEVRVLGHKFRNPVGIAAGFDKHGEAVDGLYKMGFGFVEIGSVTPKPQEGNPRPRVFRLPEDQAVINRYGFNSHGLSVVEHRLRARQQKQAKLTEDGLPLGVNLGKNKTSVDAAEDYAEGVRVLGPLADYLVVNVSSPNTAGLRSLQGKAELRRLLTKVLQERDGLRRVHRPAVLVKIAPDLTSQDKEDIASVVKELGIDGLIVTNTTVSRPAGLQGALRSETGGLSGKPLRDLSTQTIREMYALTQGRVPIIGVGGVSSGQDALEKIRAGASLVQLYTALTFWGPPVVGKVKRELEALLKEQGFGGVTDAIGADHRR
Procedure, shortened: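 ARN8 cells carrying the RGCΔFos-LacZ p53 reporter seeded at 2×10^4 per well and left 24 h, then treated 16 h (0.1% DMSO final, ±100 µM uridine). Cells washed, lysed and frozen at −20 °C for at least 2 h. β-galactosidase measured with CPRG substrate at pH 7.5, read at 590 nm after 24 h. Result is fold change vs DMSO; mean ± SD of three technical replicates.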

[9] = Drug metabolism in CD-1 mouse liver microsomes assessed as disappearance of parent compound by measuring parent compound retention time at 10 uM incubated for 60 mins by LC-MS/MS analysis; type: ADME, Microsome; conditions: 1 h; procedure, shortened: as §2
[10] = Cytotoxicity against human HNDF cells assessed as reduction in cell viability incubated with compound at higher concentration for 72 hrs in presence of 100 uM […], uridine by SRB assay; type: cell-based
Procedure, shortened: (§3)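 Normal dermal fibroblasts seeded at 15×10^2 per well and left 24 h, then treated 72 h in medium with 0.1% DMSO final plus 100 µM uridine. Fixed with TCA, stained with 0.4% SRB, dye dissolved in Tris and read at 490 nm. Growth/viability given as % of DMSO control; mean ± SD of three technical replicates.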

[11] = species: Homo sapiens; assay: Antiproliferative activity against human ARN8 cells assessed as reduction in cell viability incubated with compound at higher concentration for 72 hrs in presence of 100 uM […], uridine by SRB assay; type: functional, cell-based
[12] = species: Homo sapiens; assay: Antiproliferative activity against human ARN8 cells assessed as reduction in cell viability at 0.005 to 10 uM incubated for 72 hrs in presence of 100 uM […], uridine by SRB assay; type: functional, cell-based
[13] = Cytotoxicity against human HNDF cells assessed as reduction in cell viability incubated for 72 hrs in presence of 100 uM […], uridine by SRB assay; type: cell-based; procedure, shortened: as §3
[14] = biological target: DNA topoisomerase 2-alpha (Homo sapiens) (UniProt P11388); conditions: 20 uM
Sequence of DNA topoisomerase 2-alpha (Homo sapiens) (P11388 whole entry): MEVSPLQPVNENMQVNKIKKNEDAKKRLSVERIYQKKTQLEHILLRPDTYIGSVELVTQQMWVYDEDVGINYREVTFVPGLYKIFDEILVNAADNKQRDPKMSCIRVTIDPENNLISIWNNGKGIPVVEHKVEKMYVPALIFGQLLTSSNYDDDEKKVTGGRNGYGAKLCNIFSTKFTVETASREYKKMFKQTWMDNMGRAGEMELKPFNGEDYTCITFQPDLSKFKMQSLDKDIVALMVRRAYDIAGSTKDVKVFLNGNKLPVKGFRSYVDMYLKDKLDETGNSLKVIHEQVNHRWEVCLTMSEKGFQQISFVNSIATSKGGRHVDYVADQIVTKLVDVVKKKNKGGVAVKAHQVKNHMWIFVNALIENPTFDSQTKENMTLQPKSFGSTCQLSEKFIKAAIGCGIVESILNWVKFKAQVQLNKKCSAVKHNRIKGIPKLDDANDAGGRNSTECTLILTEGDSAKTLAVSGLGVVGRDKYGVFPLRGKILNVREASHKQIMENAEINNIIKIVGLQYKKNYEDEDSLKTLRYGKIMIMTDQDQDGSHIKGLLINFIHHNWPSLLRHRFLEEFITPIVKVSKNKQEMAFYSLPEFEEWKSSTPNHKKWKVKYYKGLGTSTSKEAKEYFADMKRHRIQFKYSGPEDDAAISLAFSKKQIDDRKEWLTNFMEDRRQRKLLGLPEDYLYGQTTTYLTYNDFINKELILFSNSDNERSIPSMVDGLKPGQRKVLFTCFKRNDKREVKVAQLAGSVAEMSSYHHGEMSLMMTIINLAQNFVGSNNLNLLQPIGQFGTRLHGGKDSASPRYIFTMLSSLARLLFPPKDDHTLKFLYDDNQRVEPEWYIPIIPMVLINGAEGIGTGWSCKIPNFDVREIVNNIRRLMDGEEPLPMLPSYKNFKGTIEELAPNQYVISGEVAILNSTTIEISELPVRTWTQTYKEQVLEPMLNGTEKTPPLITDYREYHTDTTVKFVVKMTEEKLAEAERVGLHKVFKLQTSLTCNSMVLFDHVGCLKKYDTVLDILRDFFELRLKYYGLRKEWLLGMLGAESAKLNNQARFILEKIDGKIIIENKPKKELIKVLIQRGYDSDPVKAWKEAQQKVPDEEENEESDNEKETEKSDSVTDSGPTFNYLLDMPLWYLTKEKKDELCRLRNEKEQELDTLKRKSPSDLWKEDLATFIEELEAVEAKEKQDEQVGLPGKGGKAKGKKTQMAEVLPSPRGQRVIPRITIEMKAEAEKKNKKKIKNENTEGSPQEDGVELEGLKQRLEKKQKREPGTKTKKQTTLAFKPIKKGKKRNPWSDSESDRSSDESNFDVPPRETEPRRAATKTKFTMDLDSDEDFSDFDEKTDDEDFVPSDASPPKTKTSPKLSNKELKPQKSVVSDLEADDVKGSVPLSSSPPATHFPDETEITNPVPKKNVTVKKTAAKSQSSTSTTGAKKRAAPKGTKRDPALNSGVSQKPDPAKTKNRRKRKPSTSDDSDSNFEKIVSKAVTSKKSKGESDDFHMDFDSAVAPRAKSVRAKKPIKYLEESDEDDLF

[15] = biological target: DNA topoisomerase 2-alpha (Homo sapiens) (UniProt P11388); conditions: 20 uM; remark: listed apart in the source
[16] = biological target: DNA topoisomerase 2-alpha (Homo sapiens) (UniProt P11388); conditions: 20 uM; remark: listed apart in the source
[17] = biological target: DNA topoisomerase 2-alpha (Homo sapiens) (UniProt P11388); conditions: 20 uM; remark: listed apart in the source
[18] = biological target: DNA topoisomerase 2-alpha (Homo sapiens) (UniProt P11388); conditions: 20 uM; remark: listed apart in the source
[19] = biological target: T1, Dihydroorotate dehydrogenase (quinone), mitochondrial; assay: Inhibition of DHOH in human ARN8 cells assessed as gammaH2AX level at 20 uM incubated for 1 hr in presence of pan-caspase inhibitor, Z-VAD-FMK by Western blot analysis; type: cell-based
Procedure, shortened: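 ARN8 cells treated 24 h at 20 nM, with 20 µM Z-VAD-FMK or vehicle added 4.5 h before harvest. Etoposide arm was 20 µM for 1 h alongside Z-VAD-FMK. Lysates normalized for protein and analysed by western blot for p53, p-Ser15 p53, γ-H2AX, H2AX and cleaved PARP (85 kDa) against stain-free total-protein loading.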

[20] = biological target: DNA topoisomerase 2-alpha (Homo sapiens) (UniProt P11388); conditions: 20 uM; remark: listed apart in the source
[21] = biological target: T1, Dihydroorotate dehydrogenase (quinone), mitochondrial; assay: Inhibition of recombinant human DHODH using dihydroorotic acid as substrate measured for 68 mins by DCIP based colorimetric assay
[22] = biological target: T1, Dihydroorotate dehydrogenase (quinone), mitochondrial; assay: Inhibition of recombinant human N-terminal His-tagged DHODH (31 to 395 residues) expressed in Escherichia coli expression system using dihydroorotic acid as substrate by DCIP assay
[23] = Homo sapiens, ARN8, 72 h, read-out: IC50
[24] = Homo sapiens, 72 h, read-out: IC50

O=C(NC1CCCc2c1cnn2-c1ccccc1F)c1ccccn1 (racemic)
IC50 [1, 23]: 5400 nM | IC50 [2, 24]: > 10000 nM

Cc1c(-c2ccc(-c3ccccc3F)cc2)nc2ccc(F)cc2c1C(=O)O [BREQUINAR]
solubility kinetic at 4 h [3]: 110 µM (≈ 41.3 µg/mL) | IC50 [1, 23]: 400 nM | half-life at 1 µM [4]: > 60 min | IC50 [2, 24]: > 10000 nM | Stability ([5]; mouse, microsomes, 1 h, 1 µM): Stable

O=C(N[C@@H]1CCCc2c1cnn2-c1ccccc1F)c1onc2c1CCCC2
Retention_time [6]: 4.3 min | solubility kinetic at 4 h [3]: 15 µM (≈ 5.71 µg/mL) | IC50 [1, 23]: 160 nM | half-life at 1 µM [4]: 85 min | IC50 [2, 24]: > 10000 nM | half-life at 1 µM [5]: 8 min | Retention_time [7]: 4.1 min | inhibition [8]: Active | Retention_time [9]: 5.3 min

O=C(NC1CCCc2c1cnn2-c1ccccc1F)c1onc2c1CCCC2 (racemic)
IC50 [1, 23]: 220 nM | IC50 [2, 24]: 8900 nM

Cc1ccccc1-n1ncc2c1CCC[C@H]2NC(=O)c1noc2c1CCCC2
solubility kinetic at 4 h [3]: 10 µM (≈ 3.76 µg/mL) | IC50 [1, 23]: 14 nM | half-life at 1 µM [4]: 23 min | IC50 [2, 24]: > 10000 nM | half-life at 1 µM [5]: 6 min | Activity [10]: Non-Toxic | inhibition [11]: Active

Cc1ccccc1-n1ncc2c1CCCC2NC(=O)c1noc2c1CCCC2 (racemic)
IC50 [1, 23]: 15 nM | Activity [12]: inactive | Activity [13]: Toxic | IC50 [2, 24]: 8600 nM | Activity [10]: Non-Toxic | inhibition [11]: Active

O=C(N[C@H]1CCCc2c1cnn2-c1ccccc1F)c1ccccn1
IC50 [1]: Not Active | IC50 [2]: Not Active

COc1cc([C@@H]2c3cc4c(cc3[C@@H](O[C@@H]3O[C@@H]5CO[C@@H](C)O[C@H]5[C@H](O)[C@H]3O)[C@H]3COC(=O)[C@H]23)OCO4)cc(OC)c1O
inhibition [14]: Active | inhibition [15]: Active | inhibition [16]: Active | inhibition [17]: Active | inhibition [18]: Active | inhibition [19]: Active | inhibition [20]: Active

O=C(NC1CCCc2c1cnn2-c1ccccc1)c1noc2c1CCCC2 (racemic)
IC50 [1, 23]: 430 nM | IC50 [2, 24]: 7000 nM

O=C(N[C@@H]1CCCc2c1cnn2-c1ccccc1F)c1ncc2ccccn12
IC50 [1, 23]: 38 nM | IC50 [2, 24]: 9400 nM

O=C(N[C@@H]1CCCc2c1cnn2-c1ccccc1F)c1ccccn1
IC50 [1, 23]: 930 nM | half-life at 1 µM [4]: > 60 min | IC50 [2, 24]: > 10000 nM | half-life at 1 µM [5]: 1 min

O=C(N[C@H]1CCCc2c1cnn2-c1ccccc1F)c1noc2c1CCCC2
IC50 [1]: Not Active | IC50 [2]: Not Active

Cc1ccccc1-n1ncc2c1CCC[C@H]2NC(=O)c1onc2c1CCCC2
IC50 [1, 23]: 73 nM | IC50 [2, 24]: > 10000 nM

Cc1ccc(F)c(-n2ncc3c2CCC[C@H]3NC(=O)c2onc3c2CCCC3)c1
IC50 [1, 23]: 200 nM | IC50 [2, 24]: 6700 nM

O=C(N[C@@H]1CCCc2c1cnn2-c1ccccc1F)c1cc(C(F)(F)F)ccn1
solubility kinetic at 4 h [3]: < 5 µM | IC50 [1, 23]: 110 nM | Activity [12]: inactive | Activity [13]: Toxic | Stability ([4]; microsomes, 1 h, 1 µM): Stable | IC50 [2, 24]: > 10000 nM | half-life at 1 µM [5]: 54 min

O=C(NC1CCCc2c1cnn2-c1ccccc1F)c1ccccc1 (racemic)
IC50 [1]: Not Active | IC50 [2]: Not Active

O=C(N[C@@H]1CCCc2c1cnn2-c1ccccc1F)c1noc2c1CCCC2
IC50 [1, 23]: 80 nM | Activity [12]: inactive | IC50 [2, 24]: 10000 nM

COC(=O)c1ccc(C(=O)NC2CCCc3c2cnn3-c2ccccc2F)nc1 (racemic)
IC50 [21]: > 10000 nM

O=C(N[C@H]1CCCc2c1cnn2-c1ccccc1F)c1onc2c1CCCC2
IC50 [1]: Not Active | IC50 [22]: 6500 nM | IC50 [2]: Not Active | inhibition [8]: inactive

O=C(N[C@@H]1CCCc2c1cnn2-c1ccccc1F)c1ncccn1
IC50 [1]: Not Active | IC50 [2]: Not Active

Cc1cccc(-n2ncc3c2CCCC3NC(=O)c2noc3c2CCCC3)c1 (racemic)
IC50 [1, 23]: 170 nM | IC50 [2, 24]: 8000 nM

Cc1cccc(-n2ncc3c2CCCC3NC(=O)c2noc3c2CCCC3)c1C (racemic)
IC50 [1, 23]: 23 nM | Activity [12]: inactive | Activity [13]: Toxic | IC50 [2, 24]: 7700 nM | Activity [10]: Non-Toxic | inhibition [11]: Active

Cc1ccnc(C(=O)N[C@@H]2CCCc3c2cnn3-c2ccccc2C)c1
solubility kinetic at 4 h [3]: 110 µM (≈ 38.1 µg/mL) | IC50 [1, 23]: 62 nM | Activity [12]: inactive | Activity [13]: Toxic | half-life at 1 µM [4]: > 60 min | IC50 [2, 24]: > 10000 nM | half-life at 1 µM [5]: 10 min
